Screening results from PubChem.
VIM-2 inh = VIM-2 metallo-beta-lactamase inhibitors, primary screen, biochemical, epi-absorbance readout, Pseudomonas aeruginosa enzyme. purified VIM-2, nitrocefin hydrolysis, epi-absorbance fluorescence. inhibition, % at 5.6 µM. 290,000 tested, 0.89% active. AID 1527, 2009;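 active = inhibition above the mean of all tested compounds plus 3 SD, cutoff set per screening run, cut at about 7.5% in these data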;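 note: red hydrolysis product quenches plate fluorescence so inhibitors raise well fluorescence; 0% = enzyme with DMSO and 100% = DMSO without enzyme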
HCV core dimer = inhibitors of HCV core protein dimerization, primary screen, biochemical, TR-FRET, high-throughput. TR-FRET GST/Flag-core106 dimerization, 1536-well. inhibition, % at 5 µM. 300,000 tested, 0.33% active;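 active = inhibition above the mean of all tested compounds plus 3 SD, set per screening campaign, cut at about 45% in these data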
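Material: Tagged HCV core106 pair (GST and Flag) | Amount: GST-core106 13.5 nM, Flag-core106 17 nM | Medium: KF-containing HEPES buffer, pH 7.45, DTT, CHAPS, BSA | Reagent: Eu donor and XL665 acceptor anti-tag antibodies | Schedule: 4 h at 22.5 °C | Technique: Time-resolved FRET, ex 340 nm, em 617 and 671 nm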
NadD inh = inhibitors of S. aureus NadD, primary screen, biochemical, colorimetric, uHTS. purified NadD enzyme, colorimetric absorbance read-out. 360,000 tested, 0.78% active. Nicotinate-nucleotide adenylyltransferase NadD (Staphylococcus aureus N315). inhibition, % at 20 µM; in the data active = inhibition above about 26%
IMP-1 inhibitor = IMP-1 metallo-beta-lactamase inhibitors, primary screen, biochemical, epi-absorbance readout, Pseudomonas aeruginosa enzyme; 290,000 tested, 0.45% active; AID 1556, 2009; inhibition, % at 5.6 µM; metallo-beta-lactamase IMP-1 (Pseudomonas aeruginosa); purified IMP-1, nitrocefin hydrolysis, epi-absorbance fluorescence;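 active = inhibition above the mean plus 3 SD of all compounds in the same screening run, cut at about 4.5% in these data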;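 note: 0% = IMP-1 with DMSO and 100% = DMSO wells lacking enzyme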
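System: Purified IMP-1 | Read-out basis: Percent enzyme inhibition | Controls: IMP-1 with DMSO as 0%, enzyme-free DMSO as 100% | Replicates: One well per compound | Doses: 5.6 µM nominal single concentration | Detection: Epi-absorbance fluorescence, 480 nm excitation, 530 nm emission | Incubation: 25 °C, 15 min preincubation, 25 min reaction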
Numbers without * were called inactive; nt = not tested or not shown. In the library only some 1.9% were active in any assay of this set; here they are far more common.

SMILES	VIM-2 inh	HCV core dimer	NadD inh	IMP-1 inhibitor
Cc1c(OCC(=O)NCCCN2CCOCC2)ccc2c(-c3ccccc3)cc(=O)oc12	0.9	-3.9	-1.4	-1.5
CCN1CCN(Cc2ccc(NC(=O)c3ccc(C)c(NC(=O)c4cccc(-c5cn[nH]c(=O)c5)c4)c3)cc2C(F)(F)F)CC1	-1.6	2.0	11.4	9.3*
NC(=S)n1[nH]c(-c2ccc([N+](=O)[O-])cc2)c(N=Nc2cccc([N+](=O)[O-])c2)c1=O	-4.6	nt	77.1*	-3.7
COCCCn1c(C(=O)NCCN2CCOCC2)cc2c(=O)n3ccccc3nc21	2.3	-9.9	-3.2	-2.7
C/C(=C\c1ccc2c(c1)OCO2)C1Nc2cccc3cccc(c23)N1	nt	nt	32.6*	nt
Cn1nc(-c2ccc(OCC(=O)Nc3ccccc3)cc2)c2ccccc2c1=O	9.3*	3.3	-3.8	-2.9
O=C1CCCCC1Sc1nnc(Cc2cccs2)n1CCc1ccccc1 (stereo not drawn)	-3.3	51.3*	8.6	-4.4
CCOC(=O)c1c(C)n(C)c2ccc(OCC(O)Cn3c(C)nc4ccccc43)cc12 (stereo not drawn)	-1.7	-5.1	4.9	-5.9
C#CCOCCOCCOCCNc1nc(N2CCN(C(=O)CCCCCCCCCCNC(=O)[C@H]([C@@H](C)CC)n3cc(CCCCN=C(N)N)nn3)CC2)nc(N2CCN(C(=O)CCCCCCCCCCNC(=O)[C@H](CO)n3cc(CCCCCN)nn3)CC2)n1	nt	4.3	35.7*	nt
CCC(NC(=O)COc1cc2c(c3oc(=O)c(C)c(C)c13)CCC(C)(C)O2)C(=O)O (stereo not drawn)	11.2*	0.0	-1.7	-3.3
COc1ccc(C(N)c2nccc3cc(OC)c(OC)cc23)cc1OC (stereo not drawn)	7.8*	3.8	-6.9	2.1
COc1ccc(C(C(=O)NC2CCCC2)N(C(=O)c2snc(-c3ccc(F)cc3)c2N)c2ccc(OC)cc2)cc1 (stereo not drawn)	-0.9	48.3*	18.7	-1.4
COC(=O)c1cc2c(=O)c3ccccc3oc2nc1/C=C/N(C)C	7.7*	nt	-9.2	3.5
CCc1ccc2c(c1)C1(NN=C(c3cccc4ccccc34)S1)C(=O)N2 (stereo not drawn)	-3.1	20.6	34.5*	1.6
COc1ccc(Cl)cc1-c1n[nH]c(=S)n1C	-1.9	2.1	0.6	-1.5
COc1cccc(NC(=S)Nc2cc(C)cc(C)n2)c1	-1.0	86.1*	0.7	-3.3
O=C1NC(Cc2ccccc2)c2nc3ccc(Cl)cc3c(=O)n2-c2ncccc21 (stereo not drawn)	nt	nt	2.3	nt
Cn1c(C(=O)Nc2ccc3c(c2)OCCO3)cc2sccc21	-0.4	1.0	-6.7	-1.3
O=C(CN1CCCCC1)n1c2ccccc2c2ccccc21	0.4	1.2	-2.4	-0.8
O=C(O)C1Sc2[nH]c(=O)sc2C2c3cc(Br)ccc3OC(=O)C12 (stereo not drawn)	4.7	-0.9	-2.4	5.5*
O=C(CNc1cc(S(=O)(=O)N2CCOCC2)ccc1N1CCCC1)N1CCc2ccccc21	-0.6	5.1	0.3	-1.8
COc1ccc(OC)c(NC(=O)C2C3CCC(C3=C(C)C)C2C(=O)O)c1 (stereo not drawn)	8.8*	0.7	4.6	-1.0
CCc1ccc(/C=C2/SC(=S)N(CC(=O)Nc3nc4ccccc4s3)C2=O)cc1	-10.9	38.5	50.2*	-1.2
CCc1ccc2c(COC(=O)C3CC(=O)N(CCc4ccccc4)C3)cc(=O)oc2c1 (stereo not drawn)	nt	nt	2.9	nt
O=C(N/N=C\c1cc([N+](=O)[O-])ccc1N1CCCC1)c1ccccn1	-2.6	10.5	5.7	-2.9
SMILES	VIM-2 inh	HCV core dimer	NadD inh	IMP-1 inhibitor
O=C(O)CN1C(=O)/C(=C/c2ccc(SCc3ccccc3)o2)SC1=S	4.5	nt	12.7	4.7*
O=C(NCCc1ccccc1)c1ccc2nc(-c3ccco3)c(-c3ccco3)nc2c1	-4.9	65.2*	39.6*	-2.6
COc1ccccc1NS(=O)(=O)c1cc([N+](=O)[O-])ccc1N/N=C/c1sc(N2CCOCC2)nc1-c1ccccc1	-1.8	19.8	36.6*	-3.6
CC(C)(C)NC(=O)CN(CCN1CCOCC1)C(=O)CNS(=O)(=O)c1ccccc1	-3.4	-0.1	-3.9	-2.9
O=C(COc1ccccc1)Nc1ccc(-c2nnc(-c3ccco3)o2)cc1	-2.0	51.8*	-0.3	-2.4
COc1cccc(C2/C(=C(/O)c3ccc(C)cc3)C(=O)C(=O)N2Cc2ccco2)c1 (stereo not drawn)	-0.2	-13.5	11.1	-0.4
CC(C)C[C@H]1CN([C@@H](Cc2ccc(O)cc2)CN2CCC[C@@H]2CN2C(=O)C(=O)NC[C@@H]2Cc2ccccc2)C(=O)C(=O)N1CC1CCCCCC1	nt	nt	29.1	nt
N#CCC(=O)c1sccc1-n1cccc1	2.5	1.4	1.5	1.3
S=C1NC2=C(CCCC2=C2SCCCS2)C(c2ccccc2)N1 (stereo not drawn)	1.4	48.4*	28.8	0.2
COc1cc(/C=N/NC(=O)C(Cc2c[nH]c3ccccc23)NC(=O)OCc2ccccc2)cc([N+](=O)[O-])c1O (stereo not drawn)	-4.1	11.6	42.2*	-3.5
Cc1n[nH]c(=S)n1-c1ccccc1	10.2*	-0.3	-4.1	2.4
CCN1C(=O)CC(NCc2ccc3c(c2)OCO3)C1=O (stereo not drawn)	0.4	2.1	2.4	-2.0
Cc1c(C)c2ccc(OCC(=O)N(C)C)c(C)c2oc1=O	3.5	9.4	8.4	-5.0
Cc1cnc(NC(=O)C2CC=CCC2)s1 (stereo not drawn)	-0.2	2.0	-2.4	2.3
COc1ccccc1C(c1nnnn1CCc1ccccc1)N1CCCCCC1 (stereo not drawn)	2.1	11.1	1.3	24.3*
COc1ccc(CCn2c(-c3ccco3)nc3nc4ccccc4nc32)cc1	-2.6	56.3*	9.5	-4.0
CC(c1n[nH]c(=S)n1-c1ccc(Cl)cc1)N(C)C (stereo not drawn)	3.0	-6.4	1.8	-3.1
COc1ccc2c(c1)Cc1sc(NC(C)=O)nc1-2	2.6	-3.0	2.8	10.7*
Cc1cc(/C=C2\SC(=S)NC2=O)c(C)n1C1CC1	7.7*	-6.3	19.7	0.1
O=C(O)CC(CP(=O)(c1ccccc1)c1ccccc1)C(=O)O (stereo not drawn)	-0.5	-7.5	4.0	-1.1
CCN(CC)CC(=O)n1c2c(c3ccccc31)CCCC2	11.9*	-6.7	-10.3	-0.2
COC(=O)c1c(NC(=O)c2ccoc2C)sc(C)c1C	-0.6	0.4	-3.9	-1.9
COc1ccc([C@H]2CC(=O)C=C(c3ccc(F)cc3OCc3ccccc3)C2)cc1OC	nt	nt	-9.7	nt
Cc1nn2c(N3CCCC3)c3c(nc2c1-c1ccccc1)CCC3	3.8	7.1	6.7	0.0
CCn1c(N2CCN(S(=O)(=O)c3ccccc3C(F)(F)F)CC2)nc2ccccc21	-3.9	2.1	-0.5	7.2*
CC1CCN(c2cc(N3CCC(C)CC3)c([N+](=O)[O-])cc2/C=C(\C#N)c2nn(-c3ccccc3)c(N)c2C#N)CC1	-2.3	18.6	50.9*	-1.8
O=C(Nc1ccccc1)C(CCCCN1C(=O)c2ccccc2C1=O)N1C(=O)c2ccccc2C1=O (stereo not drawn)	nt	nt	-1.7	nt
CN(CC(=O)Nc1ccc(F)c(F)c1F)C(=O)c1ccc2c(c1)OCCO2	nt	-1.9	-7.1	nt
